The source of these data is PMC3855573 (Biochemistry, 2013).

The conditions of test [1]: read-out: KD of Mg for free ADP; previously determined; cited from earlier work.
A further test deals with MV FlAsH (Gallus gallus, UniProt Q02440, D297C/G292C/I296C/S293C/V295G). Description: Actin-activated steady-state ATPase, NADH coupled assay. It counts as biochemical, chicken. The settings on record: 20 μM actin, 25°C.
In a further test the target is acto-MV FlAsH (Gallus gallus, UniProt Q02440, D297C/G292C/I296C/S293C/V295G). Nature of the test: Mg dependence of ADP release rate constants. It counts as binding, chicken. The conditions noted are these: read-out: KD.Mg, Eq. 14. Summed up:
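Acto-MV FlAsH·mantdADP (final 0.25 μM MV FlAsH, 0.5 μM actin, 10 μM mantdADP) stopped-flow mixed with 1 mM ATP at 25°C. Buffer: K50TCEP, pH 7.0, with 0.5–10 mM MgCl2; free Mg calculated from stability constants. FRET read with 365 nm excitation and 515 nm long-pass emission. Biexponential rate constants vs free Mg fitted to Eq. 14 to extrapolate Mg-free and Mg-saturated values and KD.Mg.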

The structures appear in SMILES notation. Several values for one entry are separate records, joined by “and”; a condition that tells them apart may be missing. Identical values can stand only once. Like-named read-outs stand apart in the source and are kept apart here.

Take `[Mg+2]` [Mg, magnesium]: the Kd is 350 ± 300 µM in test [1], 900 ± 400 µM at acto-MV FlAsH (actomyosin V strong ADP binding conformation) and 600 ± 300 µM at acto-MV FlAsH (actomyosin V weak ADP binding conformation). Besides, the “reduction in actin-activated ATPase activity” value at MV FlAsH (high free Mg (3–9 mM) versus low free Mg (0.1–0.3 mM)) is 50–60% and 60%.
In the case of `O=C(O)CN(CCN(CC(=O)O)CC(=O)O)CC(=O)O` [EDTA, reference compound], the “actin-activated ATPase rate” value at MV FlAsH (K50 buffer containing 4 mM EDTA (Mg free)) was 0.06 s⁻¹.

The term Kd denotes the concentration at which binding is half-saturated.
